STAT3 act-1: STAT3 signaling activation. U3A cells, IL-6 STAT3-luciferase reporter, luminescence; 100% = signal with IL-6 EC80 alone. activation (% of control), % at 5.6 µM. actives 0.91% (n = 190,000);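 active = activation above the screen-wide mean of compound activation plus 3 SD, cut at about 130% in these data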;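 also: 0% = background luminescence of wells with medium and substrate only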
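Test system: human U3A cells carrying STAT3-luciferase construct; control set: IL-6-only wells as 100% reference; timing: compound pre-incubation 1 h before IL-6, then 6 h stimulation at 37 °C; also added: IL-6 stimulus at 33 ng/mL final; evaluation: % activation versus median of IL-6-stimulated wells; detection: reporter luminescence signal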
STAT1 act-1: increases IFN-gamma driven STAT1 reporter signal; actives 2.6% (n = 200,000); NIH 3T3 STAT1-luciferase reporter, luminescence; 100% = IFN-gamma alone, no compound; activation (% of control), % at 5.5 µM;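 active = activation above the screen-wide mean activation plus 3 SD, cut at about 130% in these data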;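 also: raw ratio to IFN-gamma control signal so 100% means no change and 0% no light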
NF-kB expr up: NF-kB expression increase, human neuronal cells; NF-kB reporter expression; hits give high values; fold change at 12.5 µM; actives 1.6% (n = 190,000); AID 1239; in the data active = fold change above about 3.3
STAT3 inh: reduces IL-6 driven STAT3 reporter signal; U3A cells, IL-6 STAT3-luciferase reporter, luminescence; host cell line lacks STAT1; inhibition, % at 5.5 µM; actives 0.89% (n = 190,000); AID 862;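 active = inhibition above the mean inhibition across all screened compounds plus 3 SD, cut at about 44% in these data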;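 also: 0% = DMSO only wells and 100% = 100 µM nifuroxazide control wells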
APP 5'UTR act: APP 5'UTR luciferase reporter activation. actives 1% (n = 190,000). activation, % at 2 µM. SH-SY5Y APP 5'UTR luciferase reporter, luminescence; zero percent = DMSO vehicle wells;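 active = activation above a set limit, based on mean plus 3 SD of controls, cut at about 140% in these data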
STAT1 inh: reduces IFN-gamma driven STAT1 reporter signal; NIH 3T3 STAT1-luciferase reporter, luminescence; inhibition, % at 5.5 µM; actives 0.35% (n = 200,000); AID 920;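 active = inhibition above a set limit, the mean inhibition across all tested compounds plus 3 SD, cut at about 34% in these data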;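 also: 0% = IFN-gamma with DMSO and 100% = IFN-gamma with 300 µM nifuroxazide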
STAT3 act-2: confirmation of STAT3 signaling activators. shares compounds with STAT3 act-1. U3A STAT3-luciferase reporter, IL-6 potentiation, luminescence; U3A cells lack STAT1; 100 means same as IL-6 alone. potentiation (% of control), % at 5.7 µM. actives 64% (n = 1,200). AID 1267;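 active = percent activation of the STAT3 luciferase reporter above a set limit taken from the earlier primary screen, cut at about 130% in these data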;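 also: 0% = background signal of medium plus substrate and 100% = median of IL-6 with DMSO wells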
NFkB act 2: NF-kappaB activation in STAT3 activator counter-screen | actives 11% (n = 1,200) | shares compounds with STAT3 act-1 | activation (% of control), % at 5.7 µM | human cells, NF-kappaB reporter activation | AID 1309; in the data active = activation above about 120%;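 also: reporter induced by TNF-alpha stimulation; 100% = median of stimulated DMSO wells and 0% = no signal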
STAT1 act-2: counter-screen for STAT3 activators: STAT1 activation | shares compounds with STAT3 act-1 | AID 1318 | NIH 3T3 STAT1-luciferase reporter, IFN-gamma, luminescence | actives 13% (n = 1,200) | activation (% of control), % at 5.7 µM;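 active = activation above the solvent-only control well mean plus 3 SD, set per screening run, cut at about 120% in these data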;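 also: 100% = IFN-gamma with DMSO median signal so 100% means no change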
An asterisk follows results filed as active; nt = no result shown. Rows were chosen to be rich in hits. Some 4.9% of all compounds tested hit in one or more screens of this group.

SMILES	STAT3 act-1	STAT1 act-1	NF-kB expr up	STAT3 inh	APP 5'UTR act	STAT1 inh	STAT3 act-2	NFkB act 2	STAT1 act-2
O=C(Oc1ccc(-c2cn3c(n2)SCC3)cc1)c1ccccc1	95	110	2.1	8	15	-11	nt	nt	nt
CN1C(=O)c2ccccc2C(C(=O)NCCCN2CCCC2=O)C1c1c[nH]c2ccccc12 (stereo not drawn)	152*	96	0.87	-63	-10	2	136*	105	100
C/C(CCN1CCCCc2nc(C)c(C)cc21)=N\O[C@H](C)c1cn([C@H](CO)Cc2ccccc2)nn1	103	104	0.77	-7	5	-5	nt	nt	nt
Cc1ccc(NC(=O)c2c(Cl)n(C)c3ccccc23)cc1	170*	108	1.7	-68	37	-9	190*	123*	132*
COc1ccc(C(=O)Nc2ccccc2C(=O)NC(Cc2c[nH]c3ccccc23)C(=O)O)cc1 (stereo not drawn)	138*	92	1.1	-44	1	8	123	100	94
CC1(C)Cc2nc3sc4c(=O)[nH]cnc4c3cc2CS1	114	111	1.5	-15	-4	-12	nt	nt	nt
O=C(COC(=O)c1cccnc1Cl)c1ccc(OC(F)F)cc1	100	99	1.4	2	6	0	nt	nt	nt
Cc1ccsc1-c1ccnc(-n2cccc2)n1	146*	105	0.71	-43	8	-5	128	105	102
Cc1cc(NC(=O)C(=O)c2cn(C)c3ccccc23)no1	111	126	1.3	-11	1	-29	nt	nt	nt
N/C(=N\OC(=O)c1cccc(Br)c1)c1ccncc1	94	127	nt	13	39	-29	nt	nt	nt
COc1cc(-c2nc3ccccc3s2)ccc1O	141*	104	2.7	-48	48	-4	135*	94	121*
O=C(CN1CCNCC1)Nc1ccc(Oc2ccccc2)cc1	141*	96	1	-51	7	4	139*	111	106
Cc1ccc(CNC(=O)Cc2csc(Nc3nc(=S)[nH]c4ccccc34)n2)cc1	141*	96	1.3	-40	-10	5	133*	104	97
COc1ccc(C(=O)COC(=O)c2ccco2)cc1	108	116	3	-2	66	-18	nt	nt	nt
O=C(O/N=C(\c1ccccc1)c1ccncc1)c1ccccc1Cl	93	100	1.2	18	2	-2	nt	nt	nt
Cc1ccc(N/N=C2\CS(=O)(=O)N(C)c3ccsc32)cc1	141*	110	1.5	-49	60	-11	144*	121*	119
O=C(COC(=O)c1cccs1)Nc1ccccc1[N+](=O)[O-]	86	99	1.3	22	22	-1	nt	nt	nt
CN/N=C(\Cc1nc2ccccc2[nH]1)c1ccc([N+](=O)[O-])cc1	136*	114	1.1	-34	41	-16	166*	119	116
Nc1n[nH]c2ccccc12	136*	98	1.5	-44	-15	1	141*	101	97
Cc1nn(-c2ccc(Cl)cc2)c(N)c1C(O)(CSc1nccn1C)C(F)(F)F (stereo not drawn)	143*	99	1.4	-47	9	2	134*	103	100
CC1=NOC(=O)/C1=C\c1ccc(-c2ccc(Cl)c(C(=O)O)c2)o1	104	101	1.1	-2	-1	0	nt	nt	nt
Cc1ccc(NC(=O)c2ccc(NCc3ccco3)c([N+](=O)[O-])c2)cc1Cl	93	93	1.3	4	-2	8	nt	nt	nt
COc1cc(C(=O)N=c2sc3ccccc3n2C)cc(OC)c1OC	88	109	1	20	19	-11	nt	nt	nt
O=C(Nc1nc2c(s1)CCCC2)Oc1ccccc1	106	105	1.3	-2	-2	-5	nt	nt	nt
Cc1ccc(-c2nnn(CC(=O)N(c3ccccc3F)C(C(=O)NCC3CCCO3)c3c[nH]c4ccccc34)n2)cc1 (stereo not drawn)	145*	100	0.8	-48	5	0	129	100	100
SMILES	STAT3 act-1	STAT1 act-1	NF-kB expr up	STAT3 inh	APP 5'UTR act	STAT1 inh	STAT3 act-2	NFkB act 2	STAT1 act-2
Cc1ccc2nc(-c3ccc(NS(=O)(=O)c4ccccc4)cc3)sc2c1	97	110	1.3	3	1	-12	nt	nt	nt
CSc1cccc(NC(=O)/C=C/c2ccc(Cl)cc2)c1	89	111	1.8	19	20	-12	nt	nt	nt
COCCNC(=O)c1cc2c(-c3ccc(Cl)cc3)nn(C)c2s1	152*	106	0.74	-52	16	-7	139*	103	94
CN(C)CCn1c(NC(=O)c2ccc(Cl)cc2)nc2ccccc21	164*	125	1.5	-76	nt	-26	157*	119	123*
O=C(Nc1cccc(C(=O)N2CCN(c3cccc(Cl)c3)CC2)c1)c1ccccc1	83	90	0.66	29	23	10	nt	nt	nt
CCCc1cc(=O)n2[nH]c(C)nc2n1	153*	107	1.1	-54	-15	-8	108	102	93
O=C(COc1ncnc2sccc12)N1CCN(C(=O)c2ccco2)CC1	97	92	1.1	12	5	9	nt	nt	nt
Cn1c(O)c(C2=c3ccccc3=NC2=O)[nH]c1=S	142*	88	1.1	-47	1	13	155*	103	93
Cc1ccc(C(=O)Nc2ccc(C(=O)N/N=C/c3c[nH]c4ccccc34)cc2)cc1	148*	95	0.3	-50	0	6	122	97	98
CN(C)c1ncc(/C=C2/C(=O)NC(=S)N(C3CCCCC3)C2=O)cn1	97	97	1.2	11	-12	2	nt	nt	nt
Cc1cc(C(=O)CSc2nnnn2C)c(C)n1CCc1ccc(F)cc1	100	103	1.6	7	-6	-3	nt	nt	nt
Oc1ccc2ccccc2c1/C=N/c1nc2c(s1)CCCC2	154*	102	0.88	-65	20	-2	136*	104	94
N#C/C(=C\Nc1ccc2cn[nH]c2c1)c1nc(-c2ccc(Cl)cc2)cs1	148*	91	1.1	-56	12	8	115	99	90
CC1(C)CC(=O)C2=C(C1)OC1=C(C(=O)CC(C)(C)C1)C2c1ccc(O)c([N+](=O)[O-])c1	103	104	1.2	3	-7	-6	nt	nt	nt
